For data set [1], the target named is Replicase polyprotein 1ab (Severe acute respiratory syndrome coronavirus 2, UniProt P0DTD1). In words: (§1) Inhibition of N-terminal 6His/SUMO-tagged SARS-CoV-2 NSP14 expressed in Escherichia coli Rosetta 2 (DE3) PlysS cells using 5'GpppACCCCCCCCC-Biotin 3' and 3H-SAM as substrates incubated for 30 mins by TopCount scintillation proximity assay. On the technique in general: SPA uses beads or plates that emit light when radiolabelled molecules are held near them.

The target in data set [2] is Replicase polyprotein 1ab (Severe acute respiratory syndrome coronavirus 2) (UniProt P0DTD1). In words: Inhibition of N-terminal 6His/SUMO-tagged SARS-CoV-2 NSP14 expressed in Escherichia coli Rosetta 2 (DE3) PlysS cells using 5'GpppACCCCCCCCC-Biotin 3' and 3H-SAM as substrates at 300 uM incubated for 30 mins by TopCount scintillation proximity assay relative to control.

Data set [3] deals with Bacteria. In words: Inhibition of beta-lactamase AmpC (unknown origin) pre-incubated with compound for 5 mins followed by substrate addition and measured after 1.5 mins by absorbance based plate reader analysis. The conditions noted are these: time 6.5 min. Summed up:
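AmpC at 2 nM preincubated 5 min with compound at room temperature in 50 mM KPi, pH 7.0, with 1% v/v DMSO. Started with 50 μM CENTA (read at 405 nm) or 50 μM nitrocefin (read at 490 nm), monitored 1 min 30 s. Initial rate taken as % of DMSO control. Top concentration in triplicate; eight-point half-log curves in triplicate where inhibition exceeded 40%.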

The species entered for data set [4] is Homo sapiens. In words: Inhibition of MDH (unknown origin) using oxaloacetic acid as substrate preincubated with compound for 5 mins followed by substrate addition and measured after 1.5 min in the presence of NADH by absorbance based plate reader analysis. Particulars: time 6.5 min. In short, it runs like this: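 MDH assay at room temperature in 50 mM KPi, pH 7.0, with 1% v/v DMSO final. Compound preincubated 5 min with 2 nM enzyme. Reaction started with 200 μM NADH plus 200 μM oxaloacetic acid, and absorbance followed at 340 nm for 1 min 30 s. Initial rate divided by the DMSO control rate. Single top concentration in triplicate; eight-point half-log curves in triplicate where inhibition exceeded 40%.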

A short description of data set [5]: Aggregation property of the compound in KPi buffer at pH 7.0 assessed as formation of colloid-like particles by dynamic light scattering analysis. The data set is classed as physicochemical. In short, it runs like this: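 Compounds diluted as 8-point half-log series in filtered 50 mM KPi, pH 7.0, with 1% v/v DMSO final. Particles detected by dynamic light scattering, triplicate at each concentration. CAC taken as the intersection of separate nonlinear fits to aggregating (>10^6 scattering intensity) and non-aggregating data.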

The species named for data set [6] is Homo sapiens. In words: Inhibition of MDH (unknown origin) using oxaloacetic acid as substrate preincubated with compound for 5 mins followed by substrate addition and measured after 1.5 min in the presence of NADH and 0.01% Triton-X 100 by absorbance based plate reader analysis. Particulars: time 6.5 min. In short, it runs like this:
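Detergent-reversal MDH assay: 50 mM KPi, pH 7.0, with 1% v/v DMSO and 0.01% v/v Triton X-100. Enzyme at 2 nM preincubated 5 min with compound, then started with 200 μM NADH plus 200 μM oxaloacetate. A340 read for 1 min 30 s, rate normalised to DMSO control. Eight-point half-log curves in triplicate.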

Data set [7] deals with Bacteria. In words: Inhibition of beta-lactamase AmpC (unknown origin) pre-incubated with compound for 5 mins followed by substrate addition and measured after 1.5 mins in the presence of 0.01% Triton-X 100 by absorbance based plate reader analysis. Particulars: time 6.5 min. Summed up:
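AmpC detergent-reversal assay: 50 mM KPi, pH 7.0, with 1% v/v DMSO and 0.01% v/v Triton X-100. Enzyme at 2 nM preincubated 5 min with compound, then 50 μM CENTA (405 nm) or nitrocefin (490 nm) added. Absorbance followed for 1 min 30 s and rate normalised to DMSO. Eight-point half-log curves in triplicate.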

Data set [8] addresses Replicase polyprotein 1ab (Severe acute respiratory syndrome coronavirus 2) (UniProt P0DTD1). In words: Inhibition of N-terminal 6His/SUMO-tagged SARS-CoV-2 NSP14 expressed in Escherichia coli Rosetta 2 (DE3) PlysS cells using 5'GpppACCCCCCCCC-Biotin 3' and 3H-SAM as substrates at 100 uM incubated for 30 mins by TopCount scintillation proximity assay relative to control.
Data set [9] shares this target. In words: Irreversible covalent inhibition of N-terminal 6His/SUMO-tagged SARS-CoV-2 NSP14 expressed in Escherichia coli Rosetta 2 (DE3) PlysS cells using 5'GpppACCCCCCCCC-Biotin 3' and 3H-SAM as substrates assessed as adduct formation at 500 uM measured upto 18 hrs by mass spectrometric analysis. Summed up:
(§2)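 1 μM enzyme held alone or with 50 or 500 μM compound at room temperature. Sampled at 0, 2, 4, 8 and 18 h by QTof MS in 0.05% formic acid; intact mass deconvoluted from 700–1400 m/z.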

For data set [10] the target is unchanged. The description is as §1.
The target is the same in data set [11]. In words: Inhibition of N-terminal 6His/SUMO-tagged SARS-CoV-2 NSP14 expressed in Escherichia coli Rosetta 2 (DE3) PlysS cells using 5'GpppACCCCCCCCC-Biotin 3' and 3H-SAM as substrates at 30 to 50 uM incubated for 30 mins by TopCount scintillation proximity assay relative to control. The conditions noted are these: dose 30-50 µM.
Data set [12] shares this target. In words: Non-covalent inhibition of N-terminal 6His/SUMO-tagged SARS-CoV-2 NSP14 expressed in Escherichia coli Rosetta 2 (DE3) PlysS cells using 5'GpppACCCCCCCCC-Biotin 3' and 3H-SAM as substrates incubated for 30 mins by TopCount scintillation proximity assay. Summed up: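 Radiometric N7-MTase assay tracking [3H]-methyl transfer from SAM onto the cap of […] RNA, run with 0.01% v/v Triton X-100. Concentration–response in triplicate to give IC50.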

Data set [13] has the same target. In words: Irreversible covalent inhibition of N-terminal 6His/SUMO-tagged SARS-CoV-2 NSP14 expressed in Escherichia coli Rosetta 2 (DE3) PlysS cells using 5'GpppACCCCCCCCC-Biotin 3' and 3H-SAM as substrates assessed as adduct formation at 50 uM measured upto 18 hrs by mass spectrometric analysis. Summed up:
as §2

Data set [14] shares this target. In words: Competitive inhibition of N-terminal 6His/SUMO-tagged SARS-CoV-2 NSP14 expressed in Escherichia coli Rosetta 2 (DE3) PlysS cells using 5'GpppACCCCCCCCC-Biotin 3' and 3H-SAM as substrates at increasing concentration incubated for 30 mins by TopCount scintillation proximity assay. Summed up:
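Competition pattern read from IC50 shifts. […] Separately, SAM fixed at 1.25 μM (5× Km) with RNA varied up to 0.5 μM (10× Km). A linear rise of IC50 with substrate concentration was taken as competitive inhibition.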

The target is the same in data set [15]. In words: Reversible inhibition of N-terminal 6His/SUMO-tagged SARS-CoV-2 NSP14 expressed in Escherichia coli Rosetta 2 (DE3) PlysS cells using 5'GpppACCCCCCCCC-Biotin 3' and 3H-SAM as substrates at increasing concentration incubated for 30 mins by TopCount scintillation proximity assay.
For data set [16] the target is unchanged. In words: Irreversible covalent inhibition of N-terminal 6His/SUMO-tagged SARS-CoV-2 NSP14 expressed in Escherichia coli Rosetta 2 (DE3) PlysS cells using 5'GpppACCCCCCCCC-Biotin 3' and 3H-SAM as substrates assessed as adduct formation incubated for 2 hrs by mass spectrometric analysis. In short, it runs like this:
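Nsp14 incubated with 20-fold molar excess of compound for 2 h at 20 °C, then taken into 0.1% formic acid. Separated by HPLC on a 5–95% acetonitrile/water gradient and analysed by ESI time-of-flight MS for protein mass shift.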

Active and inactive are the calls of the source. The rule behind the calls is not given here.

What is called IC50 is the concentration that inhibits the measured activity by half. A higher IC50 goes with weaker potency in that assay. As a reminder, the inhibition is the percentage by which the read-out fell short of the control.

In data set [1], `Nc1cn2cc(-c3cscc3Cl)ncc2n1` yielded an IC50 of 78 µM. This molecule registered an inhibition in data set [2] of over 50%.
Take `N#Cc1c(C(=O)NCc2ccc(O)c([N+](=O)[O-])c2)[nH]c2ccccc12`: the inhibition result in the data set with Bacteria [3] and in the data set filed under Homo sapiens [4] was “Active” each time. In data set [1], this molecule registered an IC50 of 27 µM. The result in data set [5] was Active. Besides, the inhibition entry in the data set filed under Homo sapiens [6] and in the data set with Bacteria [7] was “inactive” in each case.
The molecule `C=C(Cl)COC(=O)c1cnc2[nH]ccc2c1` yielded an IC50 in data set [1] of 31 µM. The same molecule returned an inhibition in data set [2] of over 50%. Besides, the inhibition entry in the data set listed under Homo sapiens [4] is “Active”.
As for `Cn1ncc(N)c1-c1cc2ccccc2[nH]1`, the IC50 in data set [1] was 341 µM. Moreover, the inhibition in data set [2] is over 50%. For the same molecule, the result in data set [5] was Active.
On to `O=Cc1nc2ccccn2c1C=C1COC1`, for which the IC50 in data set [1] was found to be 11 µM. The inhibition in data set [8] was over 50%.
As to `C=CC(=O)NCCC(=O)N1CCC(C2C(=O)Nc3cc(Cl)ccc32)CC1` (stereo not given), half-maximal inhibition in [1] (IC50) was put at 32 µM. In data set [8], the inhibition is over 50%. Further, the inhibition result in data set [9] was “Active”.
For `CN(Cc1ccncc1)c1cc(Br)ncn1`, it took 170 µM to reach half-maximal inhibition in [1] (IC50). In addition, in data set [2], the inhibition is over 50%. For the same molecule, the outcome in data set [5] was Active.
Molecule `Cc1cc(C(=O)Nc2cccc(N3CCNC3=O)c2C)sc1C=O` returned an IC50 in data set [1] of 3.5 µM. This molecule returned an inhibition in [8] of over 50%.
For `CN(C)c1cncc(NC(=O)c2ccc(C=O)cc2O)c1`, the inhibition result in the data set on Bacteria [3] and in the data set filed under Homo sapiens [4] was “inactive” each time. In [1], this molecule registered an IC50 of 12 µM. The same molecule registered an inhibition in data set [8] of over 50%.
For `C#Cc1cccc(NC(=O)c2cccc(-c3cnc4[nH]c(=O)n(C)c4c3)c2)c1`, the inhibition entry with Bacteria [3] and in the data set filed under Homo sapiens [4] was “inactive” in each case. Besides, the CAC in [5] came to 10 µM.
`O=Cc1cc(F)c(C(=O)Nc2cc(Cl)c3c(c2)OCCO3)cc1F` yielded an IC50 in data set [1] of 25 µM. The inhibition in [8] was over 50%.
With `Cn1c(=O)[nH]c2ncc(-c3cccc(C(=O)Nc4ccc(Cl)c(CO)c4)c3)cc21`, in data set [1], the IC50 was 15 µM.
Regarding `CCc1c(C(=O)/C=C/c2ccc(O)c([N+](=O)[O-])c2)oc2ccccc12`, the IC50 in [1] amounted to 25 µM.
In data set [1], `O=C(NC1CSC1)c1ncnn2cccc12` returned an IC50 of 62 µM. This molecule also came in with an inhibition in data set [2] of over 50%. Also, the result in [5] was Active.
`CC(C)SCn1cnc2cnn(C)c2c1=O` registered an IC50 in data set [1] of 59 µM. In addition, the inhibition in data set [2] is over 50%. For the same molecule, in the data set listed under Homo sapiens [4], the inhibition result is “Active”. In addition, the result in [5] was Active. Besides, in the data set listed under Homo sapiens [6], the inhibition result is “inactive”.
On to `N#Cc1cncc(NCc2cc(Br)c[nH]2)n1`, for which half-maximal inhibition in data set [1] (IC50) required 60 µM. Further, the inhibition in data set [2] is over 50%.
Consider `CCC(=O)NCCC(=O)N1CCC(C2C(=O)Nc3cc(Cl)ccc32)CC1` (stereo not given), for which the inhibition entry in data set [10] was “inactive”.
For the molecule `Cc1c(C(=O)/C=C/c2cc(Br)c(O)cc2F)c(C#N)c2n1CCC2`, the inhibition result with Bacteria [3] and in the data set filed under Homo sapiens [4] was “Active” in each case. In addition, the outcome in data set [5] was Active. In addition, the inhibition result in the data set listed under Homo sapiens [6] and in the data set with Bacteria [7] was “inactive” each time.
For the molecule `Cn1c(=O)[nH]c2ncc(-c3cccc(C(=O)Nc4cccc(C#N)c4)c3)cc21`, the inhibition result in the data set on Bacteria [3] and in the data set filed under Homo sapiens [4] was “inactive” in each case. In data set [1], this molecule had an IC50 of 20 µM. Further, the inhibition in data set [11] was over 50%. Also, the inhibition entry in data set [12] was “Active”. Also, in data set [5], the CAC is 10 µM.
With `C=CC(=O)NCC(=O)C(=O)N1CCC(C2C(=O)Nc3cc(Cl)ccc32)CC1` (stereo not given), in data set [1], the IC50 is 7 µM. For the same molecule, the inhibition entry in data set [13] was “Active”.
The molecule `Cc1nc2ncc(-c3c[nH]nn3)cc2[nH]1` returned an IC50 in data set [1] of 127 µM. This molecule also registered an inhibition in [2] of over 50%. In addition, the result in [5] was Active.
For `COc1cc(F)cc(NC(=O)c2cccc(-c3cnc4[nH]c(=O)n(C)c4c3)c2)c1`, inhibition in [1] was half-maximal at 14 µM (IC50).
As for `Oc1ccccc1-c1ncnc2[nH]ccc12`, the inhibition entry (in the data set on Bacteria [3]; in data set [14]; in [15]; in the data set listed under Homo sapiens [4]) was “Active” throughout. In data set [1], this molecule displayed an IC50 of 12 µM. The molecule also gave an inhibition in [2] of over 50%. Besides, the inhibition entry in the data set listed under Homo sapiens [6] was “inactive”.
As for `O=C(OCc1cn2cc(Br)ccc2n1)c1cc(-c2ccco2)[nH]n1`, the IC50 in [1] worked out at 6 µM.
Turning to `C=CC(=O)N(C)c1ccc(C(=O)Nc2ccc(-c3cn4ccsc4n3)cc2)cc1`, in [1], it took 39 µM to reach half-maximal inhibition (IC50). In addition, the inhibition in data set [8] is over 50%. In addition, the inhibition entry in data set [16] was “inactive”.
Turning to `Cn1c(C(=O)NCc2ccc(O)c([N+](=O)[O-])c2)c(Br)c2ccccc21`, the inhibition result in the data set on Bacteria [3] and in the data set filed under Homo sapiens [4] was “Active” each time. Besides, the IC50 in data set [1] was 19 µM. Moreover, in data set [5], the result was Active. Also, the inhibition entry in the data set listed under Homo sapiens [6] and in the data set on Bacteria [7] was “inactive” in each case.

(Values after ChEMBL document CHEMBL5338825, “Structure-Based Discovery of Inhibitors of the SARS-CoV-2 Nsp14 N7-Methyltransferase” (J Med Chem, 2023).)
